Data published in ChEMBL document CHEMBL5678802, “Small-molecule p21-activated kinase inhibitor PF-3758309 is a potent inhibitor of oncogenic signaling and tumor growth” (Proc Natl Acad Sci U S A, 2010).
Activity calls are given as the source filed them. The calls are words filed in the database; no cut-off is given here.

Assays:
[1] = tested on: Panc 02.03; assay: Antiproliferative activity against human Panc 02.03 cells assessed as inhibition of cell proliferation incubated for 3 days by CellTiter-Glo Luminescent Cell Viability Assay; type: functional, cell-based; settings: Panc 02.03, 72 h
In short: (§1)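 Cells of each line were plated in 384-well plates on day 1 and exposed to compound from day 2 for 3 days. On day 5 all medium was aspirated. Viable cell number was read by CellTiter-Glo luminescence, which quantifies cellular ATP.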

[2] = biological target: Tumour suppressor p53/oncoprotein Mdm2 (Homo sapiens, UniProt P04637+Q00987); assay: Inhibition of YFP/YFP variant coding sequence fused p53/Mdm2 (unknown origin) expressed in HEK293 cells incubated for 8 to 24 hrs by fluorescence based analysis; type: cell-based
[3] = tested on: HCT-116; assay: Antitumor activity against human HCT-116 cells xenografted in nude mouse assessed as reduction in BAD phosphorylation at S136 residue at 15 to 150 mg/kg/day administered via pump for 18 hrs by Reverse-Phase protein array analysis; type: functional, organism-based; settings: dose 15-150 mg/kg/day
[4] = biological target: T1, Receptor-type tyrosine-protein kinase FLT3 (Homo sapiens, UniProt P36888); assay: Inhibition of human FLT3 assessed as inhibition constant in presence of ATP
T1 sequence (P36888 whole entry): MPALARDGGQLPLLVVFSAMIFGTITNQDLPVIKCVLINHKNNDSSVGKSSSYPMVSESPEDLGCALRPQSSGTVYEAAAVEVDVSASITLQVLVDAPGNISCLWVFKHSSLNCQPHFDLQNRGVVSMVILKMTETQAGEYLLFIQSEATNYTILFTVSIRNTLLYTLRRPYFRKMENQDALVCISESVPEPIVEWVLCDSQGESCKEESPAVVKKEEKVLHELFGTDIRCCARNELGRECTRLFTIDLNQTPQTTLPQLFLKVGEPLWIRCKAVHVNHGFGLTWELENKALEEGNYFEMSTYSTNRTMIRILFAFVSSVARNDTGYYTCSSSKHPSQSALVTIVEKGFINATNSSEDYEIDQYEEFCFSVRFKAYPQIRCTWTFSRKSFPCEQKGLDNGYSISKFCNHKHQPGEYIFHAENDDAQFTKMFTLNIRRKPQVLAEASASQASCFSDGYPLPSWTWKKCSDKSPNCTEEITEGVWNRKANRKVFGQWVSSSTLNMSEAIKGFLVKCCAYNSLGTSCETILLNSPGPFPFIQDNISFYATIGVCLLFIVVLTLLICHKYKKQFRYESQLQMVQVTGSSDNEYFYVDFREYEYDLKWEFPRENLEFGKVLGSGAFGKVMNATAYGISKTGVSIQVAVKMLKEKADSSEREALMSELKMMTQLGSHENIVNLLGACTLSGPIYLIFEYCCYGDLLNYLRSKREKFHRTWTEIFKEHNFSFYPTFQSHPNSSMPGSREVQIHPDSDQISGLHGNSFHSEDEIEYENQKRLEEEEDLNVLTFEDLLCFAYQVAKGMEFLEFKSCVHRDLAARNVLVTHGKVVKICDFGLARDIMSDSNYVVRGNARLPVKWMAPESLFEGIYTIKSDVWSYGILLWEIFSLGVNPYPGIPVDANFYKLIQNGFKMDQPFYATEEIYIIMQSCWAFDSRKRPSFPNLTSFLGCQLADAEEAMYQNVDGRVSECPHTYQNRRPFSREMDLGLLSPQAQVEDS

[5] = tested on: M24met; assay: Antitumor activity against human M24met cells xenografted in nude mouse assessed as tumor growth inhibition at 7.5 mg/kg, po administered once daily for 9 to 18 days relative to control; type: functional; settings: time 9-18 day, read-out: TGI
[6] = tested on: DLD-1; assay: Antiproliferative activity against human DLD-1 cells assessed as inhibition of cell proliferation incubated for 3 days by CellTiter-Glo Luminescent Cell Viability Assay; type: functional, cell-based; settings: DLD-1, 72 h
In short: (§2)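 Cancer cell lines seeded in 384-well plates on day 1; compound added on day 2 and left for 3 days. On day 5 all medium was aspirated, and viable cells were quantified by CellTiter-Glo luminescence, which measures cellular ATP. Dose-dependent effects on proliferation were determined.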

[7] = tested on: MDA-MB-157; assay: Antiproliferative activity against human MDA-MB-157 cells assessed as inhibition of cell proliferation incubated for 3 days by CellTiter-Glo Luminescent Cell Viability Assay; type: functional, cell-based; settings: MDA-MB-157, 72 h; in short: as §2
[8] = biological target: T2, Protein kinase C beta type (Homo sapiens, UniProt P05771); assay: Inhibition of human PKCbeta1 in presence of ATP by cellular assay
[9] = biological target: Serine/threonine-protein kinase Chk2 (Homo sapiens, UniProt O96017); assay: Inhibition of human CHK2 in presence of ATP relative to control; settings: concentration not given here
[10] = biological target: Tyrosine-protein kinase Yes (Homo sapiens, UniProt P07947); assay: Inhibition of human YES1 in presence of ATP relative to control; settings: concentration not given here
[11] = tested on: ZR-75-1; assay: Antiproliferative activity against human ZR-75-1 cells assessed as inhibition of cell proliferation incubated for 3 days by CellTiter-Glo Luminescent Cell Viability Assay; type: functional, cell-based; settings: ZR-75-1, 72 h; in short: as §1
[12] = Drug concentration in nude mouse plasma xenografted with human HCT-116 cells at 1.1 mg/kg administered via pump for 9 days by LC-MS/MS analysis; type: ADME, organism-based; settings: time 9 day
[13] = biological target: T2, Protein kinase C beta type; assay: Inhibition of human PKCbeta-II in presence of ATP
[14] = tested on: COLO 320DM; assay: Antiproliferative activity against human COLO 320DM cells assessed as inhibition of cell proliferation incubated for 3 days by CellTiter-Glo Luminescent Cell Viability Assay; type: functional, cell-based; settings: 72 h; in short: as §2
[15] = biological target: Proto-oncogene tyrosine-protein kinase Src (Homo sapiens, UniProt P12931); assay: Inhibition of human SRC assessed as inhibition constant in presence of ATP
[16] = tested on: HCT-116; assay: Antitumor activity against human HCT-116 cells xenografted in nude mouse assessed as increase in caspase 3 activation at 15 to 25 mg/kg, po administered twice daily for 6 days by immunohistochemical analysis; type: functional, organism-based; settings: dose 15-25 mg/kg, time 6.0 day
In short: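 HCT116 cells (2 × 10^6 in 0.15 mL 1:1 Matrigel:PBS) were implanted s.c. in nude mice. At 300–350 mm3, mice were randomized into groups of five and dosed orally twice daily with vehicle, 15 or 25 mg/kg. Tumors were harvested on days 2, 3 and 6, paraformaldehyde-fixed and IHC-stained for caspase 3 (1:200). Three serial sections were scored 0–4 (0 = <2% to 4 = >7% positive cells).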

[17] = tested on: GTL 16 cell line; assay: Antitumor activity against human GTL-16 cell line xenografted in nude mouse assessed as tumor growth inhibition at 20 mg/kg, po administered once daily for 9 to 18 days relative to control; type: functional; settings: time 9-18 day, read-out: TGI
In short: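 Tumor cells were implanted s.c. into the right flank of female nu/nu nude mice aged 6–8 weeks. Animals were randomized into treatment groups once tumors were established (example: day 8 postimplant, about 170 mm3, animals >22 g). Compound in 0.5% methylcellulose was given by oral gavage. Tumors were measured with calipers two to three times per week.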

T2 sequence (P05771 whole entry): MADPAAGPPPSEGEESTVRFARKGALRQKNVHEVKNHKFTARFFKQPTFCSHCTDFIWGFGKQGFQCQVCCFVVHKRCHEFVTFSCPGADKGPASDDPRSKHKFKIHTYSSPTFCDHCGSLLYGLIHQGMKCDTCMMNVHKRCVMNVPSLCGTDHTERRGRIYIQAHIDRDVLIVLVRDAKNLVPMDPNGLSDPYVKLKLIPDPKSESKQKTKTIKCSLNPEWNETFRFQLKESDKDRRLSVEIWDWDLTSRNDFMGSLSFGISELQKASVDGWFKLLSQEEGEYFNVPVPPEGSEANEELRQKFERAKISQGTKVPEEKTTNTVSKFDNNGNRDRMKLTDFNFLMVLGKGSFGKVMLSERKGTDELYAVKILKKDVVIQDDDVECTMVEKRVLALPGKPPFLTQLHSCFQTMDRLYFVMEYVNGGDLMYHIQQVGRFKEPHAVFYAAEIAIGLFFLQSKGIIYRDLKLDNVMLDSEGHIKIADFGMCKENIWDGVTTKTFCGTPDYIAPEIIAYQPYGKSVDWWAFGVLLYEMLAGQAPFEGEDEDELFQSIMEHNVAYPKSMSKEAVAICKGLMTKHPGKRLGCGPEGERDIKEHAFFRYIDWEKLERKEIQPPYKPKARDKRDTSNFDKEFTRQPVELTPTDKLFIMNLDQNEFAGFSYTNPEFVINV
Serine/threonine-protein kinase Chk2, sequence (O96017 whole entry): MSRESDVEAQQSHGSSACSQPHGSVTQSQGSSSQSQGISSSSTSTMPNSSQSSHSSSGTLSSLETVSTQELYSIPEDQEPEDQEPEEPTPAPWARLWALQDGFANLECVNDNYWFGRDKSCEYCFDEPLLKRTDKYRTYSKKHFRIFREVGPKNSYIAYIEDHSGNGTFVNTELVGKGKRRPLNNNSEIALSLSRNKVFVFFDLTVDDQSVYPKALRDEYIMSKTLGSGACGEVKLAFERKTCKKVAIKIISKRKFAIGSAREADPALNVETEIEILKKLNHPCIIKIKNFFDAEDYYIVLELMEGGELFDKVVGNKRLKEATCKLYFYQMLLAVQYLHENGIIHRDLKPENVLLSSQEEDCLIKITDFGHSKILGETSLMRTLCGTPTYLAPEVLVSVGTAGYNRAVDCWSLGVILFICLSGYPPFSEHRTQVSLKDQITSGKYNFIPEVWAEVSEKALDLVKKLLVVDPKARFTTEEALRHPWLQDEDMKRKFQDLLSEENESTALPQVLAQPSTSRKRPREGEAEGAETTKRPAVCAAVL
Tyrosine-protein kinase Yes, sequence (P07947 2-543 limits assumed): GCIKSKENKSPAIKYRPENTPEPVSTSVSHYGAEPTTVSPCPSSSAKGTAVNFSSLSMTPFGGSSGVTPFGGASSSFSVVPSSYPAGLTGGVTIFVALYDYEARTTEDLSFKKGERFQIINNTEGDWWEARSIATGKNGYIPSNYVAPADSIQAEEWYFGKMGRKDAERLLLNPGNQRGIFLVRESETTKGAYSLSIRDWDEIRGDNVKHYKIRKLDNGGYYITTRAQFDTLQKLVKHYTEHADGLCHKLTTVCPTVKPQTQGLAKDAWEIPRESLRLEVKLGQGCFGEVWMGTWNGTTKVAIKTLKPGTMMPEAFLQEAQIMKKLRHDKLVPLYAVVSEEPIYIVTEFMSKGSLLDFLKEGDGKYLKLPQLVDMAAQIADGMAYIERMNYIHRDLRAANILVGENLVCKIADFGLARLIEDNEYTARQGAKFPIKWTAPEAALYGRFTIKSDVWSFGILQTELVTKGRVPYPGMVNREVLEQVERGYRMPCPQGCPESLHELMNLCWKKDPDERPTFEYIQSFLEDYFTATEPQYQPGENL
Tumour suppressor p53/oncoprotein Mdm2, sequence (P04637 whole entry, looked up, stated change not applied, the tested form may be a part): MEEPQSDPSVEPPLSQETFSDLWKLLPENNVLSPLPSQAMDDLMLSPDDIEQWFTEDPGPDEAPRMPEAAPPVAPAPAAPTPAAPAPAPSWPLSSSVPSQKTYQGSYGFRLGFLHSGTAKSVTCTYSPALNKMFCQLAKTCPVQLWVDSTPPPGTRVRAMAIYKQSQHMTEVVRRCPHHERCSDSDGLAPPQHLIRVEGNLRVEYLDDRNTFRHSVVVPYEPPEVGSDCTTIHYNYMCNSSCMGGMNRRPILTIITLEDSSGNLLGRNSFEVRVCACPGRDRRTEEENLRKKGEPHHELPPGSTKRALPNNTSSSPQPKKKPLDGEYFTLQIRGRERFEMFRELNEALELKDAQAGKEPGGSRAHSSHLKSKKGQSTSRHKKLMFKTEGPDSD
Tumour suppressor p53/oncoprotein Mdm2, sequence (Q00987 whole entry, looked up, stated change not applied, the tested form may be a part): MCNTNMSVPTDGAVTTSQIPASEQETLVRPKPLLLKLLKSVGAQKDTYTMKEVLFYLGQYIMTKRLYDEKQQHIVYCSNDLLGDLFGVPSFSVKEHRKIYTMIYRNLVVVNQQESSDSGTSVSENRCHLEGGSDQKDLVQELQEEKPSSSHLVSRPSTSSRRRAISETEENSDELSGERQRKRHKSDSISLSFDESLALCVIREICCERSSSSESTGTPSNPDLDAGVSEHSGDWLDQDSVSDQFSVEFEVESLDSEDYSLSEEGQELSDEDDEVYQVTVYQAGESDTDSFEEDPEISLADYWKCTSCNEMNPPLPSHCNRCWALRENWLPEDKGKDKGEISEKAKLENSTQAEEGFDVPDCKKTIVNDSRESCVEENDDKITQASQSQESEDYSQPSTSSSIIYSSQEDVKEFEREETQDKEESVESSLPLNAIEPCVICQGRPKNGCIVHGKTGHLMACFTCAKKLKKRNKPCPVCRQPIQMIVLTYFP
Proto-oncogene tyrosine-protein kinase Src, sequence (P12931 2-536 limits assumed): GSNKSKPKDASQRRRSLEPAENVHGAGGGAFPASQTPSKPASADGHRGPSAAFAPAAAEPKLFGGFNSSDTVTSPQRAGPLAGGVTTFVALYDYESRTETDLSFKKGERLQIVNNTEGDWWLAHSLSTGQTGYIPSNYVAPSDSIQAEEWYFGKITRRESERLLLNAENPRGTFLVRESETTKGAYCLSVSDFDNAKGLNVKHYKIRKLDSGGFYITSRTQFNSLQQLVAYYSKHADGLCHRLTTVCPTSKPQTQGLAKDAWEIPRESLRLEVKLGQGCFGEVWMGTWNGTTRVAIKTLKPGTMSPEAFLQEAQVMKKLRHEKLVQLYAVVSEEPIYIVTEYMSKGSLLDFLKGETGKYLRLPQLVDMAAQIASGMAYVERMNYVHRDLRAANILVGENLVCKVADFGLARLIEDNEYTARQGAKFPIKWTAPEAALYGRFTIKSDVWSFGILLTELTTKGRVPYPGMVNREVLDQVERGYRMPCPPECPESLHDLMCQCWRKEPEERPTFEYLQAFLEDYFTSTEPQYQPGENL

Cc1nc(Nc2n[nH]c3c2CN(C(=O)N[C@H](CN(C)C)c2ccccc2)C3(C)C)c2sccc2n1 [PF-03758309]
IC50 [1]: 540 nM
IC50 [2]: 5.6 nM
Activity [3]: Active
Ki [4]: 81 nM
inhibition in vivo at 7.5 mg/kg [5]: 49%
IC50 [6]: 10000 nM
IC50 [7]: 145 nM
IC50 [8]: 2490 nM
inhibition [9]: 103%
inhibition [10]: 92%
IC50 [11]: 0.49 nM
concentration at 216 h [12]: 5.6 ng/mL
IC50 [13]: 156 nM
IC50 [14]: 205 nM
Ki [15]: 32 nM
Activity [16]: Active
inhibition in vivo at 20 mg/kg [17]: 28%
